According to ChEMBL document CHEMBL1133584, “Potent and selective non-peptidic inhibitors of endothelin-converting enzyme-1 with sustained duration of action” (J Med Chem, 2000):

Key:
Neprilysin = target: T1, Neprilysin (Rattus norvegicus, UniProt P07861); experiment: In vitro inhibition of rat neutral endopeptidase
T1 sequence (P07861 whole entry): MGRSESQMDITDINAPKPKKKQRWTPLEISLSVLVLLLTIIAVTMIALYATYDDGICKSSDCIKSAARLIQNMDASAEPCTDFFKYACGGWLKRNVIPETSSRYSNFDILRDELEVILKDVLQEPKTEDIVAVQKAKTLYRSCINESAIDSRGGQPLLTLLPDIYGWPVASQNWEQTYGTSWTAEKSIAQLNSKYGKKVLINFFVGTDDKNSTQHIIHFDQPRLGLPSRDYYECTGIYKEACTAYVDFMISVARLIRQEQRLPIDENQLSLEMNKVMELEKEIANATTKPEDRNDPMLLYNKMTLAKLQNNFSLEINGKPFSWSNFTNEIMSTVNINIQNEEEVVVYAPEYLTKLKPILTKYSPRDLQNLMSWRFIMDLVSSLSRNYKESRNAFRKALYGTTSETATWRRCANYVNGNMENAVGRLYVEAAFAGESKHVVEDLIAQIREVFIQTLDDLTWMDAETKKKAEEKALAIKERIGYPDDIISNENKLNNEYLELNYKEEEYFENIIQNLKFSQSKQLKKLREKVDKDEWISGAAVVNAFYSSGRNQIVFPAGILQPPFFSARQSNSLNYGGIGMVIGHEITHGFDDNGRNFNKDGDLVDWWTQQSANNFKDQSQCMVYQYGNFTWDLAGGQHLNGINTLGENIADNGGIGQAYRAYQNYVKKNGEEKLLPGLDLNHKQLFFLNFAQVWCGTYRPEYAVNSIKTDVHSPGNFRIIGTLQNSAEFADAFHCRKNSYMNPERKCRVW

[1] = target: T2, Endothelin-converting enzyme 1 (Homo sapiens) (UniProt P42892); experiment: Inhibition of Endothelin-converting enzyme 1 activity at a concentration of 1 uM
T2 sequence (whole entry): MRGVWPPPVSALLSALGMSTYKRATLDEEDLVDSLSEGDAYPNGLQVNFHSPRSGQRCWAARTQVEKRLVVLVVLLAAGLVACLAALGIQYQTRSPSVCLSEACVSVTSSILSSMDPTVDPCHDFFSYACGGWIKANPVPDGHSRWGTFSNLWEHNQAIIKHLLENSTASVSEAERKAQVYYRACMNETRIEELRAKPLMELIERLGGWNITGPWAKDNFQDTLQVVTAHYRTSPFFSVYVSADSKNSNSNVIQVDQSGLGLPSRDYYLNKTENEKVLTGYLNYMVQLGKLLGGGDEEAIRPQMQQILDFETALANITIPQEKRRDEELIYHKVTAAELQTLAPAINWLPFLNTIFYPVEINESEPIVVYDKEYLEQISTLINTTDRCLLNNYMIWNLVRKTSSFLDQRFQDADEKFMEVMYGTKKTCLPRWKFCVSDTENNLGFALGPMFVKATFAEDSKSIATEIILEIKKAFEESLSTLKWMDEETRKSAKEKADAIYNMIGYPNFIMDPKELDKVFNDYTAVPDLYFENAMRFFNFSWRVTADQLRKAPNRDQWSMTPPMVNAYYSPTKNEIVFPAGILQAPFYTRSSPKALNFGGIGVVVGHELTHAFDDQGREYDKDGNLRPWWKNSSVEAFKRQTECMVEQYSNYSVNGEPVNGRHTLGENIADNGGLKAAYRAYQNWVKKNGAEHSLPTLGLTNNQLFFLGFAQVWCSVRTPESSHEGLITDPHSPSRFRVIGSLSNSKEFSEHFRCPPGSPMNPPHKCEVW
In short: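 Human recombinant ECE-1a came from CHO cell membranes. Activity was measured with test compound at 1 µM and expressed as percent inhibition.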

[2] = Selectivity ratio of IC50 NEP/IC50 ECE
In short: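 ECE selectivity was the ratio of IC50 against rat kidney cortex NEP 24.11 to IC50 against CHO-membrane human recombinant ECE-1a.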

[3] = target: T3, Endothelin-converting enzyme 1 (Homo sapiens, UniProt P42892); experiment: In Vitro inhibition of recombinant human endothelin converting enzyme-1
T3 sequence (P42892 whole entry): T2 sequence (whole entry)
In short: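 Enzyme was human recombinant ECE-1a from membranes of CHO cells expressing it. The IC50 was determined by the assay method of earlier work.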

SMILES	IC50 (Neprilysin) [µM]	inhibition [1] [%]	Selectivity [2]	IC50 [3] [µM]
O=C(O)CNC(=O)[C@H](Cc1ccc2c(c1)oc1ccccc12)NCP(=O)(O)O	> 10	43		
CC(C)C[C@H](NC(=O)[C@H](CC#Cc1ccc(F)cc1F)NCP(=O)(O)O)C(=O)N[C@@H](C)C(=O)O	5.8		725	
O=P(O)(O)C(CCc1cccc2ccccc12)N[C@@H](Cc1ccc(-c2ccccc2)cc1)c1nnn[nH]1 (stereo partly specified)	0.005		0.29	
CC(C)C[C@H](NC(=O)[C@H](CC#Cc1ccc(F)cc1F)NCP(=O)(O)O)C(=O)O	6.7		131	
CC(NC(=O)[C@H](Cc1ccc2c(c1)oc1ccccc12)NCP(=O)(O)O)C(=O)O (stereo partly specified)	1.64	35		
O=P(O)(O)CN[C@@H](CC#Cc1ccccc1F)c1nnn[nH]1	0.014		0.1	
O=C(NCCc1ccc(-c2ccccc2)cc1)[C@H](Cc1ccc2c(c1)oc1ccccc12)NCP(=O)(O)O		5		
O=C(NCCc1ccccc1)[C@H](Cc1ccc2c(c1)oc1ccccc12)NCP(=O)(O)O		29		
O=C(O)[C@H](Cc1ccc2c(c1)oc1ccccc12)NC(CCc1cccc2cccnc12)P(=O)(O)O (stereo in doubt; 40m') [listing 1 of 2 here]	59			0.014
O=C(O)[C@H](Cc1ccc2c(c1)oc1ccccc12)NC(CCc1cccc2cccnc12)P(=O)(O)O (stereo in doubt; 40m') [listing 2 of 2 here]		94	4210	
NCCCCC(N[C@@H](Cc1ccc2c(c1)oc1ccccc12)C(=O)O)P(=O)(O)O (stereo in doubt; 40o') [listing 1 of 2 here]	> 100			0.097
NCCCCC(N[C@@H](Cc1ccc2c(c1)oc1ccccc12)C(=O)O)P(=O)(O)O (stereo in doubt; 40o') [listing 2 of 2 here]		84	> 1030	
NCCCCC(N[C@@H](Cc1ccc2c(c1)oc1ccccc12)C(=O)O)P(=O)(O)O (stereo in doubt; 40p')		19		
NCCCC(N[C@@H](Cc1ccc2c(c1)oc1ccccc12)C(=O)O)P(=O)(O)O (stereo in doubt; 40q')		73		
NCCCC(N[C@@H](Cc1ccc2c(c1)oc1ccccc12)C(=O)O)P(=O)(O)O (stereo in doubt; 40r')		29		
CC(N[C@@H](Cc1ccc2c(c1)oc1ccccc12)C(=O)O)P(=O)(O)O (stereo in doubt; 40u) [listing 1 of 2 here]	28			0.096
CC(N[C@@H](Cc1ccc2c(c1)oc1ccccc12)C(=O)O)P(=O)(O)O (stereo in doubt; 40u) [listing 2 of 2 here]		88	292	
CC(N[C@@H](Cc1ccc2c(c1)oc1ccccc12)C(=O)O)P(=O)(O)O (stereo in doubt; 40v) [listing 1 of 2 here]	47			0.18
CC(N[C@@H](Cc1ccc2c(c1)oc1ccccc12)C(=O)O)P(=O)(O)O (stereo in doubt; 40v) [listing 2 of 2 here]		81	261	
O=P(O)(O)C(CCc1cccc2ccccc12)N[C@@H](Cc1ccc2c(c1)oc1ccccc12)c1nnn[nH]1 (stereo in doubt; 43a') [listing 1 of 2 here]	0.21			0.0026
O=P(O)(O)C(CCc1cccc2ccccc12)N[C@@H](Cc1ccc2c(c1)oc1ccccc12)c1nnn[nH]1 (stereo in doubt; 43a') [listing 2 of 2 here]		98	81	
O=P(O)(O)C(CCc1cccc2ccccc12)N[C@@H](Cc1ccc2c(c1)oc1ccccc12)c1nnn[nH]1 (stereo in doubt; 43b')		73	29	
CC(C)C[C@H](NP(=O)(O)O[C@@H]1O[C@@H](C)[C@H](O)[C@@H](O)[C@H]1O)C(=O)N[C@@H](Cc1c[nH]c2ccccc12)C(=O)O [PHOSPHORAMIDON]	0.03			
O=C(O)CNC(=O)C(CS)Cc1ccccc1 (stereo unspecified) [THIORPHAN]				> 100

Further lines, results first:

IC50 (Neprilysin) [µM]	inhibition [1] [%]	Selectivity [2]	IC50 [3] [µM]	SMILES
13.8			0.024	O=C(O)[C@H](Cc1ccc2c(c1)oc1ccccc12)NC(CCc1cccc2ccccc12)P(=O)(O)O (stereo in doubt; 40a') [listing 1 of 2 here]
	95	574		O=C(O)[C@H](Cc1ccc2c(c1)oc1ccccc12)NC(CCc1cccc2ccccc12)P(=O)(O)O (stereo in doubt; 40a') [listing 2 of 2 here]
			1.8	O=C(O)[C@H](Cc1ccc2c(c1)oc1ccccc12)NC(CCc1cccc2ccccc12)P(=O)(O)O (stereo in doubt; 40b') [listing 1 of 2 here]
	34			O=C(O)[C@H](Cc1ccc2c(c1)oc1ccccc12)NC(CCc1cccc2ccccc12)P(=O)(O)O (stereo in doubt; 40b') [listing 2 of 2 here]
24			0.019	COc1cccc(CCC(N[C@@H](Cc2ccc3c(c2)oc2ccccc23)C(=O)O)P(=O)(O)O)c1OC (stereo in doubt; 40c) [listing 1 of 2 here]
	95	1260		COc1cccc(CCC(N[C@@H](Cc2ccc3c(c2)oc2ccccc23)C(=O)O)P(=O)(O)O)c1OC (stereo in doubt; 40c) [listing 2 of 2 here]
6.4			0.11	COc1cccc(CCC(N[C@@H](Cc2ccc3c(c2)oc2ccccc23)C(=O)O)P(=O)(O)O)c1OC (stereo in doubt; 40d') [listing 1 of 2 here]
	85	58		COc1cccc(CCC(N[C@@H](Cc2ccc3c(c2)oc2ccccc23)C(=O)O)P(=O)(O)O)c1OC (stereo in doubt; 40d') [listing 2 of 2 here]
> 10			0.029	COc1ccc(CCC(N[C@@H](Cc2ccc3c(c2)oc2ccccc23)C(=O)O)P(=O)(O)O)cc1OC (stereo in doubt; 40e') [listing 1 of 2 here]
	93	> 345		COc1ccc(CCC(N[C@@H](Cc2ccc3c(c2)oc2ccccc23)C(=O)O)P(=O)(O)O)cc1OC (stereo in doubt; 40e') [listing 2 of 2 here]
			0.89	COc1ccc(CCC(N[C@@H](Cc2ccc3c(c2)oc2ccccc23)C(=O)O)P(=O)(O)O)cc1OC (stereo in doubt; 40f ') [listing 1 of 2 here]
	58			COc1ccc(CCC(N[C@@H](Cc2ccc3c(c2)oc2ccccc23)C(=O)O)P(=O)(O)O)cc1OC (stereo in doubt; 40f ') [listing 2 of 2 here]
> 10			0.04	COc1cc(OC)c(OC)cc1CCC(N[C@@H](Cc1ccc2c(c1)oc1ccccc12)C(=O)O)P(=O)(O)O (stereo in doubt; 40i') [listing 1 of 2 here]
	91	> 250		COc1cc(OC)c(OC)cc1CCC(N[C@@H](Cc1ccc2c(c1)oc1ccccc12)C(=O)O)P(=O)(O)O (stereo in doubt; 40i') [listing 2 of 2 here]
	38			COc1cc(OC)c(OC)cc1CCC(N[C@@H](Cc1ccc2c(c1)oc1ccccc12)C(=O)O)P(=O)(O)O (stereo in doubt; 40j')
15			0.035	COc1ccc(CCC(N[C@@H](Cc2ccc3c(c2)oc2ccccc23)C(=O)O)P(=O)(O)O)c(OC)c1OC (stereo in doubt; 40k') [listing 1 of 2 here]
	91	428		COc1ccc(CCC(N[C@@H](Cc2ccc3c(c2)oc2ccccc23)C(=O)O)P(=O)(O)O)c(OC)c1OC (stereo in doubt; 40k') [listing 2 of 2 here]
			0.52	COc1ccc(CCC(N[C@@H](Cc2ccc3c(c2)oc2ccccc23)C(=O)O)P(=O)(O)O)c(OC)c1OC (stereo in doubt; 40l') [listing 1 of 2 here]
	64			COc1ccc(CCC(N[C@@H](Cc2ccc3c(c2)oc2ccccc23)C(=O)O)P(=O)(O)O)c(OC)c1OC (stereo in doubt; 40l') [listing 2 of 2 here]
48			0.2	O=C(O)[C@H](Cc1ccc2c(c1)oc1ccccc12)NC(CCc1cccc2cccnc12)P(=O)(O)O (stereo in doubt; 40n') [listing 1 of 2 here]
	78	240		O=C(O)[C@H](Cc1ccc2c(c1)oc1ccccc12)NC(CCc1cccc2cccnc12)P(=O)(O)O (stereo in doubt; 40n') [listing 2 of 2 here]
